For the data set, the system named is MS2 coat protein. The data set can be described thus: apparent Kd, MS2 coat protein; higher = weaker binding; RNA-MaP array; tryptophan 2.4 mM where present. Summed up: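 Designs were transcribed by stalled E. coli RNA polymerase on Illumina sequencing-chip clusters. They were titrated with SNAP-549-labelled MS2 coat protein from 0.7 or 1.5 nM, doubling to 3 µM, without and then with constant ligand. Buffer: 100 mM Tris-HCl pH 7.5, 80 mM KCl, 4 mM MgCl2, BSA, DTT, yeast tRNA, Tween-20. Green signal was normalised to red-channel RNA signal and control-cluster median Fmax. Apparent Kd is the median of filtered per-cluster binding-curve fits.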

Where [1] appears, read: designed as: OFF switch for tryptophan, no ligand.
Setting [2] is: ligand present: tryptophan, designed as: OFF switch for tryptophan.
Where [3] appears, read: designed as: ON switch for tryptophan, no ligand.
The mark [4] stands for this setting: ligand present: tryptophan, designed as: ON switch for tryptophan.

For “AGAUUCGACACGGCCGCCACUCGUGGAGGAUUUCCGAGUGUCGAACAUGAGGAUCACCCAUGUACGAGGACCGGGUGUUGAGUCU”, the “apparent Kd” value by setting is: under setting [1], 28.4 nM; under setting [2], 234 nM.

With “GGUUGAUGACAUGAGGAUCACCCAUGUAGGCGAGGACCGGUACGGCCGCCACUCGACAUGAGGAUCACCCAUGUCGGCGUCCGUG”, the “apparent Kd” value runs as follows: under setting [1], 15.2 nM; under setting [2], 26.2 nM.

Take “AGAUUCGACACGGCCGCCACUCUACACGGAUUUCCGAGUGUCGAACAUGAGGAUCACCCAUGUGGGAGGACCGGGUGUUGAGUCU”: the “apparent Kd” value is, setting by setting: under setting [1], 437 nM; under setting [2], 1030 nM.

With “AGUAUUGGAAACAGUACUAGUGAUCCGGUCCGAGGACCGGUACGGCCGCCACUCGAAUUAAAUAAACAUGAGGAUCACCCAUGUA”, the “apparent Kd” value is 16.8 nM under setting [1] and 46.1 nM under setting [2].

“GUUAUAUCAAAAGAUGUAACAGUGGGUGAACGAGGACCGGUACGGCCGCCACUCGGACAUGAGGAUCACCCAUGUCCAUGUGAAA”: the “apparent Kd” value under setting [1] stood at 17.9 nM and the “apparent Kd” value under setting [2] was 37.1 nM.

As to “AUACAUGAGGAUCACCCAUGUCCUCGUGAUCGAGGACCGGUACGGCCGCCACUCGGUCCUCGCGAGGUGGAGUCAAAGACUCCAA”, the “apparent Kd” value was determined as 128 nM under setting [3] and 87.1 nM under setting [4].

Turning to “AGUCUGGACUCGGCCGCCACUCGUGAUGCUUUGGCACAUGAGGAUCACCCAUGUGGUCGGCCUUAGAGGACCGGGAGUACCAGCU”, the “apparent Kd” value is, setting by setting: under setting [3], 56.4 nM; under setting [4], 12.9 nM.

Consider “GGGCGCUAUCCCGCGAGGGAUAGCGUUCGUCGAGGACCGGUACGGCCGCCACUCGAACGAGUGGUGACAUGAGGAUCACCCAUGU”, for which the “apparent Kd” value came out at 50.2 nM under setting [1] and 68.8 nM under setting [2].

Consider “UAACAUGAGGAUCACCCAUGUAUACUUAGUCGAGGACCGGUACGGCCGCCACUCGUACUUCAAGAUUUGGCGGAAAAUGUAUGUA”, for which the “apparent Kd” value by setting is: under setting [1], 12.5 nM; under setting [2], 15.1 nM.

Turning to “CAUGCCAGGGCGGCCGCCACUGUGGCUACGGUACAUGAGGAUCACCCAUGUUUGUGGUUGAUCUACAGGACCGGGCCCUAGCACG”, the “apparent Kd” value amounted to 118 nM under setting [3] and 238 nM under setting [4].

Take “UCGGUUUUCUACAUGAGGAUCACCCAUGUCCGAGGACCGGUACGGCCGCCACUCGCAAUCAAACAGACGUGGGCCAAAUUUGCGU”: the “apparent Kd” value is 10 nM under setting [1] and 14.3 nM under setting [2].

For the sequence “GGGUGGUAGGCGGCCGCCACUGAUUUUUAUUUAUAGAUGACAUGAGGAUCACCCAUGUUGAUAUGCAGGACCGGGCCUGUUGUUG”, the “apparent Kd” value reads like this: under setting [3], 15.1 nM; under setting [4], 13.2 nM.

Regarding “AGAUUCGACACGGCCGCCACUCGAGACGGAUUUCCGAGUGUCGAACAUGAGGAUCACCCAUGUCCGAGGACCGGGUGUUGAGUCU”, the “apparent Kd” value came to 32.2 nM under setting [1] and 401 nM under setting [2].

On to “AGAUGAGUCACGGCCGCCACUCUUCACAGGUUCACCCUUGGUUAACAUGAGGAUCACCCAUGUGGGAGGACCGGGUGAUGAGCAU”, for which the “apparent Kd” value by setting is: under setting [1], 13.7 nM; under setting [2], 33.4 nM.

Turning to “GGGAGGGAGGCGGCCGCCACUGAUUUUCAUAUAUAUAUAACAUGAGGAUCACCCAUGUAGAUAUGCAGGACCGGGCCUUUUUUUU”, the “apparent Kd” value runs as follows: under setting [3], 20.5 nM; under setting [4], 17.6 nM.

“GAUUAAACAUGAGGAUCACCCAUGUAUAUACGAGGACCGGUACGGCCGCCACUCGAAAACGAGUAUCCUCGAAUAAACAUGAUAA”: the “apparent Kd” value is 37.2 nM under setting [3] and 67 nM under setting [4].

“CGUAUUGGAAACAGUACGAGUGAUCCGGUCCGAGGACCGGUACGGCCGCCACUCGAAAAUAAAUAACAUGAGGAUCACCCAUGUA”: the “apparent Kd” value under setting [1] stood at 16.7 nM and the “apparent Kd” value under setting [2] stood at 23.9 nM.

Take “CAAAAUUUAACGGCCGCCACUUACUCAUGAGGUAACAACAUGAGGAUCACCCAUGUUUGAGGAUCAAGGACCGGGUUAAAUUUUG”: the “apparent Kd” value under setting [3] is 30.6 nM and the “apparent Kd” value under setting [4] was 18.2 nM.

Consider “CUGUGUCCUUCGGCCGCCACUACAUGAGGAUCACCCAUGUCGUUACGGCUCCCAAUGACGCUUUGUAGGACCGGGAAGGAGUAUG”, for which the “apparent Kd” value under setting [1] was found to be 10.3 nM and the “apparent Kd” value under setting [2] is 15.8 nM.

With “CCUAUCCAGUCGGCCGCCACUGACCAUUUGGAACAGUGGGUGAAAACAUGAGGAUCACCCAUGUACAGGACCGGGACUGUAUAGG”, the “apparent Kd” value is, setting by setting: under setting [1], 11.6 nM; under setting [2], 42 nM.

For “UCGGUGCUCUACAUGAGGAUCACCCAUGUCCGAGGACCGGUACGGCCGCCACUCGCAAUCAAACAGACGUGGGCCAACUUUGCGU”, the “apparent Kd” value under setting [1] turned out to be 10.3 nM and the “apparent Kd” value under setting [2] turned out to be 13.6 nM.

Consider “AAUGGCCGUACCGGAAGGGUGAUCCUCAAACGAGGACCGGUACGGCCGCCACUCGAUAACAUGAGGAUCACCCAUGUAAUAAUAA”, for which the “apparent Kd” value by setting is: under setting [1], 331 nM; under setting [2], 389 nM.

Take “GGUAUGUAUUCGGAAACGAAUGCAUACCAACGAGGACCGGUACGGCCGCCACUCGGGCGGCGAUCACAUGAGGAUCACCCAUGUA”: the “apparent Kd” value came to 45.7 nM under setting [1] and 46.7 nM under setting [2].

For “CUAUAAGUACCGGUCCUCAGAUCCUCAUGACGAGGACCGGUACGGCCGCCACUCGAAACAUGAGGAUCACCCAUGUAAUAAUAUC”, the “apparent Kd” value under setting [1] stood at 20.7 nM and the “apparent Kd” value under setting [2] came out at 18.6 nM.

For the sequence “AAUGGUCGUACUGGAAUGGUGAUCCUCAAACGAGGACCGGUACGGCCGCCACUCGAUAACAUGAGGAUCACCCAUGUAAUAAUAA”, the “apparent Kd” value by setting is: under setting [1], 40.7 nM; under setting [2], 20.8 nM.

These data come from the EternaBench riboswitch data.
